Active and inactive are the calls of the source. No cut-off for these calls is given here.

Assay [1] has as its system Influenza A virus. As to the kind of experiment: Antiviral activity against oseltamivir-susceptible zanamivir-, adamantane-resistant Influenza A virus (A/pdm/Illinois/10/2009(H1N1)) harboring M2 V28I, S31N mutant and neuraminidase H274Y mutant infected in MDCK cells assessed as inhibition of viral replication after 3 days by microscopic analysis using crystal violet stain. It counts as functional, organism-based, (A/Illinois/10/2009(H1N1)).

The subject of assay [2] is Influenza A virus. Kind of assay: Antiviral activity against oseltamivir-susceptible zanamivir-, adamantane-resistant Influenza A virus (A/pdm/Washington/29/2009 (H1N1)) harboring M2 V28I, S31N mutant and neuraminidase H274Y mutant infected in MDCK cells assessed as inhibition of viral replication after 3 days by microscopic analysis using crystal violet stain. It counts as functional, organism-based, Influenza A virus (A/Washington/29/2009(H1N1)).

The test system of assay [3] is Influenza A virus. Kind of assay: Antiviral activity against adamantane-resistant zanamivir-,oseltamivir-susceptible Influenza A virus (A/pdm/Mexico/4604/2009(H1N1)) harboring M2 V28I, S31N mutant infected in MDCK cells assessed as determination of viral titer in cell culture at 128 uM after 24 hrs by immunofluorescence assay. Type of assay: functional, organism-based. Conditions: Influenza A virus (A/Mexico/4604/2009(H1N1)). The essentials: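 MDCK cells (ATCC or Mill Hill) infected with 2009 pandemic H1N1 at MOI ~0.01, 1 h adsorption at 4°C, washed. DMEM with 2 μg/ml TPCK-trypsin plus drug for 24 h at 37°C. Supernatants titrated on MDCK cells by focus formation: methanol/acetic acid fixation, anti-nucleoprotein MAbs, FITC secondary, foci counted. Titre as log10 FFU per 100 μl; detection limit <10 FFU; quadruplicate wells.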

Assay [4] relates to Influenza A virus. Kind of assay: Antiviral activity against Influenza A virus (A/Illinois/10/2009(H1N1)) harboring neuraminidase H275Y mutant infected in MDCK cells from ATCC assessed as log reduction in viral titer at 1.6 uM after 24 hrs by immunofluorescent assay. Type of assay: functional. In a few lines: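 Yield reduction in MDCK-ATCC or MDCK-Mill Hill cells infected at MOI ∼0.01. Adsorption 1 h at 4°C, washed, then DMEM with 2 μg/ml TPCK-trypsin and drug. At 24 h, supernatants were titrated by immunofluorescent focus assay on MDCK cells with anti-NP monoclonals and FITC secondary. Titres as log10 FFU per 100 μl; detection limit <10 FFU. Quadruplicate, mean ± SD.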

For assay [5], the system named is Influenza A virus. Kind of assay: Antiviral activity against Influenza A virus (A/Illinois/10/2009(H1N1)) harboring neuraminidase H275Y mutant infected in MDCK cells from ATCC assessed as inhibition of viral replication after 3 days by microscopic analysis using crystal violet stain. Type of assay: functional. In a few lines: (§1)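 Confluent MDCK-ATCC monolayers infected with virus diluted to give 15–45 plaques/well. Adsorption 1 h at 37°C without drug, then washed. Overlaid with 0.8% agarose in MEM containing drug plus TPCK-trypsin: 3 μg/ml for seasonal viruses, 2 μg/ml for 2009 A(H1N1). Incubated 3 days at 37°C, 5% CO2. Ethanol-fixed, crystal violet-stained, plaques counted. EC50 by curve fit; duplicates on three occasions, mean ± SD.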

Assay [6] deals with Influenza A virus. Kind of assay: Antiviral activity against Influenza A virus (A/Illinois/10/2009(H1N1)) harboring neuraminidase H275Y mutant infected in MDCK cells from Mill Hill assessed as inhibition of viral replication after 3 days by microscopic analysis using crystal violet stain. It counts as functional.
Assay [7] concerns Influenza A virus. As to the kind of experiment: Antiviral activity against adamantane-, zanamivir-susceptible oseltamivir-resistant Influenza A virus (A/Georgia/20/2006(H1N1)) harboring neuraminidase H274Y mutant infected in MDCK cells assessed as inhibition of viral replication after 3 days by microscopic analysis using crystal violet stain. It counts as functional, organism-based. In a few lines:
as §1

Assay [8] deals with Influenza A virus. Kind of assay: Antiviral activity against adamantane-susceptible zanamivir-, oseltamivir-resistant Influenza A virus (A/Santiago/5248/2008(H1N1)) harboring neuraminidase D198E mutant infected in MDCK cells assessed as inhibition of viral replication after 3 days by microscopic analysis using crystal violet stain. It counts as functional, organism-based.
In assay [9] the test system is Influenza A virus. As to the kind of experiment: Antiviral activity against adamantane-susceptible zanamivir-, oseltamivir-resistant Influenza A virus (A/Brazil/1633/2008(H1N1)) harboring neuraminidase Q136K mutant infected in MDCK cells assessed as inhibition of viral replication after 3 days by microscopic analysis using crystal violet stain. Type of assay: functional, organism-based.

Assay [10] relates to Influenza A virus. As to the kind of experiment: Antiviral activity against adamantane-, zanamivir-susceptible oseltamivir-resistant Influenza A virus (A/Washington/10/2008(H1N1)) harboring M2 S31N mutant infected in MDCK cells assessed as inhibition of viral replication after 3 days by microscopic analysis using crystal violet stain. Type of assay: functional, organism-based. The essentials:
as §1

For assay [11], the system named is Influenza A virus. As to the kind of experiment: Antiviral activity against adamantane-resistant zanamivir-,oseltamivir-susceptible Influenza A virus (A/Wisconsin/16/2008(H1N1)) harboring neuraminidase H274Y mutant infected in MDCK cells assessed as inhibition of viral replication after 3 days by microscopic analysis using crystal violet stain. Type of assay: functional, organism-based. In a few lines:
as §1

Assay [12] deals with Influenza A virus. Kind of assay: Antiviral activity against adamantane-, zanamivir-susceptible oseltamivir-resistant Influenza A virus (A/North Carolina/02/ 2009(H1N1)) harboring M2 S31N mutant infected in MDCK cells assessed as inhibition of viral replication after 3 days by microscopic analysis using crystal violet stain. Type of assay: functional, organism-based. The essentials: as §1

For assay [13], the system named is Influenza A virus. Kind of assay: Antiviral activity against oseltamivir-susceptible zanamivir-, adamantane-resistant Influenza A virus (A/Texas/12/2007 (clone)(H3N2)) harboring neuraminidase E119I mutant and harboring M2 S31N mutant infected in MDCK cells assessed as inhibition of viral replication after 3 days by microscopic analysis using crystal violet stain. It counts as functional, organism-based, Influenza A virus (A/Texas/12/2007(H3N2)).

Assay [14] relates to Influenza A virus. As to the kind of experiment: Antiviral activity against adamantane-resistant zanamivir-,oseltamivir-susceptible Influenza A virus (A/Florida/01/2009(H3N2)) harboring M2 S31N mutant infected in MDCK cells assessed as inhibition of viral replication after 3 days by microscopic analysis using crystal violet stain. It counts as functional, organism-based. The essentials:
as §1

In assay [15] the test system is Influenza B virus. Kind of assay: Antiviral activity against oseltamivir-susceptible zanamivir-, adamantane-resistant Influenza B virus (B/Rochester/01/2001) harboring neuraminidase D198N mutant infected in MDCK cells assessed as inhibition of viral replication after 3 days by microscopic analysis using crystal violet stain. It counts as functional, organism-based.

A short description of assay [16]: Antiviral activity against adamantane-, oseltamivir-, zanamivir-resistant Influenza B virus (B/Illinois/03/2008) harboring neuraminidase E119A mutant infected in MDCK cells assessed as inhibition of viral replication after 3 days by microscopic analysis using crystal violet stain. It counts as functional, cell-based. In a few lines:
as §1

Assay [17] is described as follows: Antiviral activity against adamantane-resistant zanamivir-,oseltamivir-susceptible Influenza B virus (B/Illinois/47/2005) infected in MDCK cells assessed as inhibition of viral replication after 3 days by microscopic analysis using crystal violet stain. It counts as functional, cell-based. Conditions: 72 h.
The subject of assay [18] is Influenza A virus. Kind of assay: Antiviral activity against adamantane-resistant zanamivir-,oseltamivir-susceptible Influenza A virus (A/pdm/California/07/2009 (H1N1)) harboring M2 V28I, S31N mutant infected in MDCK cells assessed as inhibition of viral replication after 3 days by microscopic analysis using crystal violet stain. Type of assay: functional, organism-based, A/California/07/2009(H1N1). In a few lines:
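Plaque reduction on confluent MDCK-ATCC monolayers: pretitrated virus (15–45 plaques per well) adsorbed 1 h at 37°C without drug, then washed with PBS. Agarose overlay (0.8%, in MEM) with drug added, 3 days at 37°C. Cells fixed with 70% ethanol, stained with crystal violet, plaques counted. EC50 from curve fitting, averaged over three separate experiments in duplicate, ± SD.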

Assay [19] relates to Influenza A virus. As to the kind of experiment: microbe, parasite or virus in culture. Conditions: (A/Wuhan/395/1995-like (H3N2)), MDCK, 72 h.
The test system of assay [20] is Influenza B virus. Kind of assay: microbe, parasite or virus in culture. As to conditions: (B/Rochester/01/2001), MDCK, 72 h.

On to `NC(=O)c1nc(F)cnc1O` [FAVIPIRAVIR], for which the EC50 was determined as 22.5 µM in the assay on Influenza A virus [1]; 6.62 µM with Influenza A virus [2]; 2.55 µM in the assay on Influenza A virus [7]; 4.7 µM with Influenza A virus [8]; 0.83 µM in the assay on Influenza A virus [9]; 3.25 µM in the assay on Influenza A virus [10]. Further, the concentration for a half-maximal effect (EC50) worked out at 2.87 µM in the assay on Influenza A virus [11]; 5.03 µM in the assay on Influenza A virus [12]; 3.95 µM with Influenza A virus [13]; 0.45 µM with Influenza A virus [14]; 1.72 µM in the assay with Influenza B virus [15]; 3 µM in [16]. For the same molecule, the EC50 in assay [17] came to 4.01 µM; in the assay with Influenza A virus [18], 1.4 µM; in the assay with Influenza A virus [19], 5.99 µM; with Influenza B virus [20], 1.4 µM. Moreover, in the assay on Influenza A virus [3], the result was Active. Also, the log10FFU in the assay on Influenza A virus [4] turned out to be 4.9; with Influenza A virus [5], 4.21; in the assay on Influenza A virus [6], 5.03.

Broadly, the EC50 is the concentration needed to bring the measured effect to its halfway point.

The values above are taken from ChEMBL document CHEMBL1671691 (Antimicrob Agents Chemother, 2010).
